Data as given in ChEMBL document CHEMBL3124843, “Synthesis, cytostatic, antimicrobial, and anti-HCV activity of 6-substituted 7-(het)aryl-7-deazapurine ribonucleosides” (J Med Chem, 2014).
Calls of active or inactive are those of the source. No rule for the calls is given here.

Tests used:
MRC5 = test: Cytostatic activity against human MRC5 cells after 72 hrs by MTT assay; format: ADME, cell-based; details: MRC5, 72 h
In short: (§1)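 IC50 is the concentration that cuts cell growth by 50%, read by quantitative metabolic MTT staining after a 3-day treatment. The resistant sublines were made by raising the concentration of the cytotoxic drug step by step. CEM-DNR-bulk (daunorubicin-selected) stably overexpresses mrp-1. K562-TAX (paclitaxel-selected) expresses only mdr-1. HCT116p53−/− carries null p53 alleles. BJ and MRC-5 are nonmalignant fibroblasts.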

Candida albicans = test: Antifungal activity against Candida albicans after 48 hrs; format: functional, organism-based
[1] = Cytotoxicity against human HuH7 cells infected with Hepatitis C virus subtype 2a; format: cell-based, Huh-7
Hepatitis C virus [2] = test: Antiviral activity against Hepatitis C virus subtype 1b infected in human HuH7 cells; format: functional, organism-based, Hepacivirus hominis; details: genotype 1b, Huh-7
Pseudomonas aeruginosa [3] = test: Antibacterial activity against Pseudomonas aeruginosa CCM 3955 after 24 hrs; format: functional, organism-based
HL-60 = test: Antiproliferative activity against human HL60 cells after 72 hrs by XTT assay; format: functional, cell-based; details: HL-60, 72 h
In short: (§2)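 Antiproliferative test on HL-60 promyelocytic leukemia and HeLa S3 cervical carcinoma cells growing in liquid suspension.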

HCT-116 [4] = test: Cytostatic activity against human HCT116 cells after 72 hrs by MTT assay; format: functional, cell-based; details: HCT-116, 72 h; in short: as §1
[5] = Cytotoxicity against human HuH7 cells infected with Hepatitis C virus subtype 1b; format: cell-based, Huh-7
BJ = test: Cytostatic activity against human BJ cells after 72 hrs by MTT assay; format: ADME, cell-based; in short: as §1
[6] = system: Staphylococcus haemolyticus; test: Antibacterial activity against methicillin-resistant Staphylococcus haemolyticus A/16568 after 24 hrs; format: functional, organism-based
Escherichia coli [7] = test: Antibacterial activity against multi-resistant Escherichia coli C/16702 after 24 hrs; format: functional, organism-based
CCRF-CEM [8] = test: Cytostatic activity against human CCRF-CEM cells after 72 hrs by MTT assay; format: functional, cell-based; in short: as §1
Pseudomonas aeruginosa [9] = test: Antibacterial activity against multi-resistant Pseudomonas aeruginosa A/16575 after 24 hrs; format: functional, organism-based
CCRF-CEM [10] = test: Inhibition of RNA synthesis in human CCRF-CEM cells assessed as BrU-positive cells at IC50 after 24 hrs by propidium iodide staining-based flow cytometric analysis (reference value: 43.3%); format: functional; set-up: scale not given: the % may be the effect or the level left
[11] = Cytostatic activity against human CEM-DNR-bulk cells after 72 hrs by MTT assay; format: functional, cell-based; in short: as §1
Staphylococcus aureus [12] = test: Antibacterial activity against methicillin-resistant Staphylococcus aureus MRSA 4591 after 24 hrs; format: functional, organism-based
Candida tropicalis = test: Antifungal activity against Candida tropicalis after 48 hrs; format: functional, organism-based
[13] = Antiproliferative activity against human HeLaS3 cells after 72 hrs by XTT assay; format: functional, cell-based; details: HeLa S3, 72 h; in short: as §2
A549 = test: Cytostatic activity against human A549 cells after 72 hrs by MTT assay; format: functional, cell-based; details: A549, 72 h; in short: as §1
Staphylococcus aureus [14] = test: Antibacterial activity against Staphylococcus aureus CCM 3953 after 24 hrs; format: functional, organism-based
K562 [15] = test: Cytostatic activity against paclitaxel-resistant human K562 cells after 72 hrs by MTT assay; format: functional, cell-based; details: K562, 72 h; in short: as §1
CCRF-CEM [16] = test: Cell cycle arrest in human CCRF-CEM cells assessed as accumulation at sub-G1 phase at IC50 after 24 hrs by propidium iodide staining-based flow cytometric analysis (reference value: 9.6%); format: functional
Candida parapsilosis = test: Antifungal activity against Candida parapsilosis after 48 hrs; format: functional, organism-based
Hepatitis C virus [17] = test: Antiviral activity against Hepatitis C virus subtype 2a infected in human HuH7 cells; format: functional, organism-based, Hepacivirus hominis; details: genotype 2a, Huh-7
K562 [18] = test: Cytostatic activity against human K562 cells after 72 hrs by MTT assay; format: functional, cell-based; details: K562, 72 h; in short: as §1
Enterococcus faecalis = test: Antibacterial activity against Enterococcus faecalis CCM 4224 after 24 hrs; format: functional, organism-based
Escherichia coli [19] = test: Antibacterial activity against Escherichia coli CCM 3954 after 24 hrs; format: functional, organism-based
HCT-116 [20] = test: Cytostatic activity against p53-deficient human HCT116 cells after 72 hrs by MTT assay; format: functional, cell-based; details: HCT-116, 72 h; in short: as §1
CCRF-CEM [21] = test: Mitotic arrest in human CCRF-CEM cells assessed as pH3Ser10-positive cells at IC50 after 24 hrs by propidium iodide staining-based flow cytometric analysis (reference value: 1.4%); format: functional
HepG2 = test: Antiproliferative activity against human HepG2 cells after 72 hrs by XTT assay; format: functional, cell-based; details: HepG2, 72 h
Pichia kudriavzevii = test: Antifungal activity against Candida crusei after 48 hrs; format: functional, organism-based

| SMILES | IC50 (MRC5) | Activity (Candida albicans) | CC50 [1] | EC50 (Hepatitis C virus [2]) | Activity (Pseudomonas aeruginosa [3]) | IC50 (HL-60) | IC50 (HCT-116 [4]) | CC50 [5] | IC50 (BJ) | Activity [6] | Activity (Escherichia coli [7]) | IC50 (CCRF-CEM [8]) | Activity (Pseudomonas aeruginosa [9]) | IC50 [11] | Activity (Staphylococcus aureus [12]) | Activity (Candida tropicalis) | IC50 [13] | IC50 (A549) | Activity (Staphylococcus aureus [14]) | IC50 (K562 [15]) | further results |
| --- | --- | --- | --- | --- | --- | --- | --- | --- | --- | --- | --- | --- | --- | --- | --- | --- | --- | --- | --- | --- | --- |
| COc1ncnc2c1c(I)cn2[C@@H]1O[C@H](CO)[C@@H](O)[C@H]1O | 63 µM | inactive | > 44 µM | > 44 µM | inactive | 2.3 µM | > 20 µM | > 44 µM | 91 µM | inactive | inactive | 1.15 µM | inactive | > 20 µM | inactive | inactive | 14.3 µM | > 20 µM | inactive | 14.8 µM | Activity (CCRF-CEM [10]): 0.2%; Activity (CCRF-CEM [16]): 6%; Activity (Candida parapsilosis): inactive; EC50 (Hepatitis C virus [17]): > 44 µM; IC50 (K562 [18]): > 20 µM; Activity (Enterococcus faecalis): inactive; Activity (Escherichia coli [19]): inactive; IC50 (HCT-116 [20]): > 20 µM; Activity (CCRF-CEM [21]): 0.9%; IC50 (HepG2): > 20 µM; Activity (Pichia kudriavzevii): inactive |
| COc1ncnc2c1c(-c1ccco1)cn2[C@@H]1O[C@H](CO)[C@@H](O)[C@H]1O | 1.7 µM | inactive | > 44 µM | 0.02 µM | inactive | 0.1 µM | 0.04 µM | > 44 µM | 0.43 µM | inactive | inactive | 0.02 µM | inactive | 0.16 µM | inactive | inactive | 1.02 µM | 0.03 µM | inactive | 0.38 µM | Activity (CCRF-CEM [16]): 6.8%; Activity (Candida parapsilosis): inactive; EC50 (Hepatitis C virus [17]): 0.03 µM; IC50 (K562 [18]): 0.06 µM; Activity (Enterococcus faecalis): inactive; Activity (Escherichia coli [19]): inactive; IC50 (HCT-116 [20]): 0.04 µM; Activity (CCRF-CEM [21]): 1.4%; IC50 (HepG2): 0.3 µM; Activity (Pichia kudriavzevii): inactive |
| O=c1[nH]cnc2c1c(-c1ccoc1)cn2[C@@H]1O[C@H](CO)[C@@H](O)[C@H]1O | > 100 µM | inactive | > 44 µM | 4.54 µM | inactive | 6.37 µM | 10.3 µM | > 44 µM | > 100 µM | inactive | inactive | 9.03 µM | inactive | > 20 µM | inactive | inactive | > 20 µM | > 20 µM | inactive | 14.5 µM | Activity (Candida parapsilosis): inactive; EC50 (Hepatitis C virus [17]): 22.3 µM; IC50 (K562 [18]): 12.5 µM; Activity (Enterococcus faecalis): inactive; Activity (Escherichia coli [19]): inactive; IC50 (HCT-116 [20]): 14.8 µM; IC50 (HepG2): 12.1 µM; Activity (Pichia kudriavzevii): inactive |
| O=c1[nH]cnc2c1c(-c1ccsc1)cn2[C@@H]1O[C@H](CO)[C@@H](O)[C@H]1O | > 100 µM | inactive | > 44 µM | 14.3 µM | inactive | 12 µM | > 20 µM | > 44 µM | > 100 µM | inactive | inactive | 14.5 µM | inactive | > 20 µM | inactive | inactive | > 20 µM | > 20 µM | inactive | > 20 µM | Activity (Candida parapsilosis): inactive; EC50 (Hepatitis C virus [17]): > 44 µM; IC50 (K562 [18]): > 20 µM; Activity (Enterococcus faecalis): inactive; Activity (Escherichia coli [19]): inactive; IC50 (HCT-116 [20]): > 20 µM; IC50 (HepG2): > 15 µM; Activity (Pichia kudriavzevii): inactive |
